Hits are enriched below; roughly 4.2% of the tested compounds scored in any of these assays.
OX1R antag-1: OX1R (HCRTR1) antagonists, primary screen, fluorescence, CHO/OX1R cells, Fluo-8 calcium, orexin A; Fluo-8 calcium fluorescence; inhibition, % at 5 µM; actives 0.43% (n = 330,000); AID 434989, 2010;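 active = inhibition above its plate's threshold, mean inhibition of all tested compounds on the plate plus 3 SD, cut at about 37% in these data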;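 note: 0% = orexin A challenge wells and 100% = SB-334867-A antagonist wells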
Target sequence (O43613 whole entry, looked up): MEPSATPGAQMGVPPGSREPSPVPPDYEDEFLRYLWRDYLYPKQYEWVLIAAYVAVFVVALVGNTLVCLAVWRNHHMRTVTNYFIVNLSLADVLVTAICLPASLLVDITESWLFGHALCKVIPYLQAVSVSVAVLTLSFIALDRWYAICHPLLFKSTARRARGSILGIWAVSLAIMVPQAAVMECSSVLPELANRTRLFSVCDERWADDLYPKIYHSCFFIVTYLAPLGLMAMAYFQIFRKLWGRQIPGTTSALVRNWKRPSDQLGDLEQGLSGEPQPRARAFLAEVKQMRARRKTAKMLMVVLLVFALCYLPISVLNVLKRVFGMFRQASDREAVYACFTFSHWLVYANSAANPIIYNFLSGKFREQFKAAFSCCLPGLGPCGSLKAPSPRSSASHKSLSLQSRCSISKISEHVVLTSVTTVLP
OX1R antag-2: antagonists of human orexin 1 receptor (OX1R); Orexin/Hypocretin receptor type 1 (Homo sapiens), O43613; OX1R-expressing cells, FRET antagonist read-out; inhibition, % at 6.6 µM; actives 1.8% (n = 330,000); in the data active = inhibition mostly above about 38%, no sharp cut-off; inactive = mostly below about 40%;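 note: 0% = agonist challenge alone and 100% = reference antagonist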
TAAR1 antag: human TAAR1 antagonists, primary screen, Fluo-8 calcium fluorescence, CHO RD-HGA16 cells; Trace amine-associated receptor 1 (Homo sapiens), Q96RJ0; antagonist; inhibition, % at 3 µM; actives 1.5% (n = 360,000);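 active = inhibition above a per-plate cutoff, the mean inhibition of test compounds on that plate plus 3 SD, cut at about 49% in these data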;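 note: 0% = DMSO plus EC80 beta-PEA response and 100% = DMSO alone without agonist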
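Material: CHO RD-HGA16 cells bearing hTAAR1; compound dosing: one-point dosing, 3 µM nominal final; schedule: dye loading 75 min at 37 °C, then 30 min room temperature; measured by: calcium fluorescence with Fluo-8; control set: vehicle and agonist controls; replication: n of 1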
GalR3 antagonist: GalR3 antagonists in HEK293 cells, primary screen, cell-based, fluorescence readout. Galanin receptor type 3 (Homo sapiens), O60755. inhibition, % at 3 µM. actives 0.44% (n = 360,000). HEK293 GalR3-CNG cAMP membrane potential fluorescence; galR3 body fused to GalR1 C-terminus;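 active = inhibition above the screen-wide average plus 3 SD, cut at about 13% in these data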;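 note: forskolin and galanin both at EC90 stimulate the cells; cAMP rise reported by CNG channel membrane potential dye signal; 0% = forskolin plus galanin with DMSO and 100% = forskolin alone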
Target sequence (O60755 1-299 limits assumed): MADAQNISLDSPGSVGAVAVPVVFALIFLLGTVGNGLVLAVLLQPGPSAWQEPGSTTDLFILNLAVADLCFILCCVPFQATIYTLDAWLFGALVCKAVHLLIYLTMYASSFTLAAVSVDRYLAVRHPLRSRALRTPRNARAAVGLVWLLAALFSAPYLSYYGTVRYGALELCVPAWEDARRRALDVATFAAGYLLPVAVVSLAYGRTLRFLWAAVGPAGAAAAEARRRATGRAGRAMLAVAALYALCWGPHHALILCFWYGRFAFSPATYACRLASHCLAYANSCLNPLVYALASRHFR
CHO parental Ca: ATP-evoked calcium signal inhibitors, parental CHO, primary screen, counter-screen for OX1R antagonist project, cell-based, fluorescence, Fluo-8 calcium dye. parental CHO-K1, ATP-induced calcium, Fluo-8 fluorescence. AID 463079, 2010. inhibition, % at 5.6 µM. actives 0.63% (n = 330,000);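 active = inhibition above that plate's mean sample inhibition plus 3 SD, cut at about 26% in these data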;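 note: 0% = ATP-challenged DMSO wells and 100% = DMSO wells without ATP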
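Test system: untransfected parental CHO cell line; also added: ATP stimulus; dosing: 5.6 µM, single dose; signal: calcium-sensitive Fluo-8 fluorescence; measure: percent inhibition of ATP-evoked calcium rise, normalized to controls; benchmarks: low control ATP plus DMSO, high control DMSO only; replication: one well per compound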
TAAR1 ag: human TAAR1 agonists, primary screen, Fluo-8 calcium fluorescence, CHO RD-HGA16 cells; vehicle wells 0%, saturating PEA agonist 100%; Trace amine-associated receptor 1 (Homo sapiens), Q96RJ0; activation, % at 3 µM; actives 0.99% (n = 360,000);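 active = activation above the mean activation of all test compounds in the run plus 3 SD, cut at about 38% in these data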
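Repeats: no replicates (n 1) | Material: CHO-derived RD-HGA16 cells with stable Gα16 and human TAAR1 | Technique: Kinetic Fluo-8 calcium fluorescence | Schedule: 17-24 h seeding, 75 min 37 °C dye, 30 min RT | Evaluation: % activation from peak over basal fluorescence ratio, DMSO-to-PEA scaled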
TAAR1 ag confirm: human TAAR1 agonists, retest of hits, confirmation, Fluo-8 calcium fluorescence, CHO RD-HGA16 cells | scaled: DMSO 0%, maximal phenethylamine 100% | actives 82% (n = 2,400) | shares compounds with TAAR1 ag | activation, % at 3 µM;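 active = activation above a cutoff set at the run's mean compound activation plus 3 SD, cut at about 39% in these data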
Ga16 ag counter: nonselective calcium mobilization agonists, CHO-Ga16 cells, counter-screen for hTAAR1 agonist project, cell-based, fluorescence, CHO-Ga16 parental line. shares compounds with TAAR1 ag. Fluo-8 calcium fluorescence; normalized to maximal ATP response, DMSO zero. activation, % at 3 µM. actives 50% (n = 2,400);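 active = activation above the run cutoff, the mean activation over all tested wells plus 3 SD, cut at about 12% in these data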;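 note: 0% = DMSO wells and 100% = maximal ATP response on the peak over basal ratio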
TAAR1 desens: TAAR1 desensitization by agonist hits, confirmation, counter-screen for TAAR1 agonist project, cell-based, fluorescence, tachyphylaxis | shares compounds with TAAR1 ag | CHO RD-HGA16 hTAAR1, Fluo-8 calcium, beta-PEA response inhibition | inhibition, % at 3 µM | actives 46% (n = 2,400);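 active = inhibition above the run cutoff, the mean inhibition of all test compounds plus 3 SD, cut at about 49% in these data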;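 note: beta-PEA stimulus applied at its EC80; loss of beta-PEA calcium signal after compound pretreatment read as receptor desensitization; 0% = DMSO with beta-PEA at EC80 and 100% = DMSO alone without agonist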
Ga16 antag count: inhibition of ATP-evoked calcium response in CHO-Ga16 cells, counter-screen for TAAR1 agonist project, cell-based, fluorescence; shares compounds with TAAR1 ag; CHO-Ga16 ATP-induced calcium, Fluo-8 fluorescence; inhibition, % at 3 µM; actives 39% (n = 2,400); AID 651952, 2012;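 active = inhibition above the plate's mean compound inhibition plus 3 SD, computed per plate, cut at about 22% in these data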;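 note: 0% = EC80 ATP with DMSO and 100% = DMSO wells without ATP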
Starred values were filed as active, the others as inactive; · = not tested or not shown.

SMILES	OX1R antag-1	OX1R antag-2	TAAR1 antag	GalR3 antagonist	CHO parental Ca	TAAR1 ag	TAAR1 ag confirm	Ga16 ag counter	TAAR1 desens	Ga16 antag count
O=C(COC(=O)c1ccc([N+](=O)[O-])s1)Nc1cccc(S(=O)(=O)NC2=NCCCCC2)c1	-17.3	34.7	-16.3	0.1	-10.5	11.5	·	·	·	·
O=C(CNC(=O)c1ccccc1C(=O)O)c1ccccc1	-18.6	6.2	29.6	3.2	6.0	70.9*	77.5*	5.8	47.3	8.4
O=C(CCCOc1ccccc1)NCCc1ccccc1	14.5	6.9	·	-3.3	-6.4	·	·	1.7	·	7.4
CCOc1cccc(-c2c(C(=O)N/N=C/c3ccoc3)nnn2-c2nonc2N)c1	-2.9	9.0	-2.6	4.3	-0.6	83.3*	73.1*	32.3*	7.1	9.2
Cc1cc(/C=C2/NC(=O)NC2=O)c(C)n1-c1sc2c(c1C#N)CCCC2	-36.4	36.7	-14.2	-2.2	-23.7	63.0*	45.7*	19.0*	-5.3	-1.6
COc1ccc(S(=O)(=O)Nc2ccc3c(c2)COC3=O)cc1OC	-9.8	9.4	-0.4	-4.0	-9.7	11.9	·	·	·	·
Cc1cc(C(=O)COC(=O)c2ccc(NC(=O)CC#N)cc2)c(C)n1CCc1ccc(F)cc1	16.7	9.9	45.5	-2.2	10.6	54.5*	81.5*	6.5	77.3*	30.4*
NC(c1csc(Nc2ccc(C(F)(F)F)cn2)n1)C1CCCCC1 (stereo not drawn)	·	·	19.8	-5.6	·	75.7*	75.0*	43.4*	60.0*	55.2*
CCN1CCN(c2ccc(N3CCN(S(=O)(=O)c4cc([N+](=O)[O-])ccc4C)CC3)nn2)CC1	-5.9	16.4	-23.4	2.6	-7.8	1.8	·	·	·	·
CC(C)(C)c1ccc(S(=O)(=O)NC(=O)C2(C)CCN2C(=O)c2cccc3ccccc23)cc1 (stereo not drawn)	·	·	-15.4	-7.3	·	45.6*	66.5*	14.1*	12.2	3.9
O=C1N/C(=C/c2ccc(N3CCCC3)cc2)C(=O)N1c1ccccc1	-8.7	22.8	-6.2	-2.3	-4.2	0.2	·	·	·	·
CC(OC(=O)c1cc2sccc2n1C)C(=O)NCc1ccc(F)cc1 (stereo not drawn)	-19.5	20.4	51.4*	-2.8	37.4*	49.9*	17.8	17.3*	4.0	10.4
O=C(NCC1CCCN1S(=O)(=O)c1cccs1)c1ccc(F)c(F)c1 (stereo not drawn)	-20.3	23.7	-16.9	-2.1	-17.8	0.1	·	·	·	·
CN(Cc1cnc2nc(N)nc(N)c2n1)c1ccc(C(=O)NC(CCC(=O)O)C(=O)O)cc1 (stereo not drawn)	·	·	-22.4	1.2	·	10.2	·	·	·	·
Cc1cc(Cl)c(OCCCNC2CCCC2)c(Br)c1	-29.1	2.2	-2.6	-16.7	1.9	58.0*	28.1	10.5	5.5	13.0
Cc1cc(C(=O)COC(=O)C2=NNC(=O)CC2)c(C)n1CCc1ccccc1	-22.8	17.4	15.3	-3.0	-25.0	61.0*	86.5*	2.6	76.0*	10.3
O=C(c1[nH]c(C(F)(F)F)nc1-c1ccccc1)N1CCc2ccccc2C1	·	·	11.4	-5.3	·	81.3*	93.2*	4.0	55.7*	1.1
CC(C)CCOc1ccc(C2CC(=O)N(C)C2=O)cc1 (stereo not drawn)	-6.6	4.6	15.5	2.6	-6.0	1.2	·	·	·	·
O=C(NCc1ccc(Cl)cc1)c1ccc(Cn2cc(C(F)(F)F)ccc2=O)cc1	-10.3	-6.5	29.5	-4.0	2.2	65.5*	22.1	24.4*	27.9	25.9*
COc1ccc(CCn2c(C)cc(C(=O)COC(=O)c3ccc(NC(=O)CC#N)cc3)c2C)cc1	3.8	6.4	·	·	-0.6	·	·	·	·	·
CC1CCc2sc(C(=O)OCC(=O)NCc3ccccc3)cc2C1 (stereo not drawn)	-29.4	10.9	38.7	-1.6	1.3	43.2*	-1.0	0.5	0.5	7.8
Cc1nc(SCc2nc3ccc(F)cc3[nH]2)c2oc3ccccc3c2n1	-29.2	32.8	38.2	2.2	-28.9	12.5	·	·	·	·
CC(NC(=O)CSc1nc2ccccc2c(=O)[nH]1)c1ccccc1 (stereo not drawn)	-3.4	22.5	1.0	-2.4	-12.1	11.2	·	·	·	·
O=C(Nc1ccc(N2CCCCC2)cc1)c1ccc(F)cc1	-9.9	13.4	84.8*	1.4	11.4	98.4*	53.0*	12.6*	18.0	17.7
CC(C)=CCc1cc([C@@H]2COc3c(ccc4c3C=CC(C)(C)O4)C2)c(O)cc1O	-7.5	2.9	-24.7	-7.9	-9.2	0.5	·	·	·	·
NC(c1ccc(F)c(F)c1)c1nc(-c2ccc3ccccc3c2)cs1 (stereo not drawn)	·	·	8.2	-2.6	·	2.2	·	·	·	·
COc1ccc(N(CC(=O)N2CCc3ccccc3C2)S(C)(=O)=O)cc1OC	-12.1	12.9	-8.4	-3.1	-2.3	50.6*	28.2	3.0	3.9	9.2
CCNC(=S)NS(=O)(=O)c1ccccc1	-14.7	9.1	-2.7	-2.0	-17.1	2.7	·	·	·	·

Bioassay records: PubChem, The Scripps Research Institute Molecular Screening Center
